From ChEMBL document CHEMBL1221305, “Synthesis and evaluation of oryzalin analogs against Toxoplasma gondii” (Bioorg Med Chem Lett, 2010)
Activity calls are given as the source filed them. The rule behind the calls is not given here.

How the values were obtained:
[1] = test system: Toxoplasma gondii; test: Antimicrobial activity against Toxoplasma gondii infected in HFF after 8 days by plaque assay; type: functional, organism-based; settings: 192 h
[2] = test system: Toxoplasma gondii RH; test: Inhibition of tubulin in Toxoplasma gondii RH infected in HFF assessed as microtubules disruption at 10 to 25 uM after 28 hrs by immunofluorescence assay
Procedure, shortened: (§1)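 Human fibroblast (HFF) cultures infected with intracellular T. gondii were exposed to compound in DMSO, with DMSO-only controls. They were fixed 28 h after infection for immunofluorescence. Parasite subpellicular microtubules were stained green, with host microtubules or parasite surface antigen P30/SAG1 in red and DNA in blue. Matched phase-contrast images were taken, and parasites per vacuole were scored.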

[3] = test system: Toxoplasma gondii; test: Antimicrobial activity against Toxoplasma gondii RH infected in HFF assessed as inhibition of parasite replication at 10 to 25 uM after 28 hrs by immunofluorescence assay; type: functional, organism-based; procedure, shortened: as §1
[4] = test system: Toxoplasma gondii; test: Antimicrobial activity against Toxoplasma gondii RH infected in HFF assessed as inhibition of parasite growth at 10 to 25 uM after 28 hrs by immunofluorescence assay; type: functional, organism-based; procedure, shortened: as §1
[5] = test system: HFF; test: Cytotoxicity against HFF assessed as cell vacuolation at 30 uM after 17 hrs by MTS assay; type: cell-based; settings: human
[6] = test system: HFF; test: Cytotoxicity against HFF assessed as assessed as reduction of cell viability at 30 uM after 17 hrs by MTS assay; type: cell-based; settings: human
[7] = target: Tubulin (Homo sapiens) (UniProt P68371+Q9H4B7+P0DPH7+P68366+Q13509+Q71U36+P04350+Q3ZCM7+P07437+P68363+Q9BQE3+Q6PEY2+Q13885+Q9BVA1+Q9BUF5); test: Inhibition of tubulin in HFF assessed as microtubules disruption at 0.5 uM after 28 hrs by immunofluorescence assay
Procedure, shortened: (§2)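 Human foreskin fibroblast (HFF) cultures infected with intracellular Toxoplasma were treated for 28 h with 0.5 µM compound in DMSO, with DMSO vehicle as control. Read-out was immunofluorescence: host cell microtubules in red, parasite subpellicular microtubules/tubulin in green, and host and parasite DNA in blue. Microtubules were scored as filamentous linear arrays or as diffuse staining, with matched phase-contrast images.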

[8] = test system: HFF; test: Cytotoxicity against HFF assessed as reduction of cell viability at 0.5 uM after 17 hrs by MTS assay; type: cell-based; settings: human
Procedure, shortened: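 Host HFF cells were treated for 17 h with compound at 0.5 µM or 30 µM. Viable cells were quantified by tetrazolium dye (MTS, CellTiter reagent) assay.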

[9] = test system: Toxoplasma gondii; test: Antimicrobial activity against Toxoplasma gondii RH infected in HFF assessed as inhibition of parasite replication at 0.5 uM after 28 hrs by immunofluorescence assay; type: functional, organism-based
[10] = test system: Toxoplasma gondii RH; test: Inhibition of tubulin in Toxoplasma gondii RH infected in HFF assessed as microtubules disruption at 0.5 uM after 28 hrs by immunofluorescence assay; procedure, shortened: as §2

Work on `CCCN(CCC)c1c([N+](=O)[O-])cc(S(=O)(=O)NCCO)cc1[N+](=O)[O-]` yielded an IC50 [1] of 26000 nM.
`CCCCN(CCCC)c1c([N+](=O)[O-])cc(C(F)(F)F)c(N)c1[N+](=O)[O-]` gave an IC50 [1] of 510 nM.
`CCCN(CCC)c1c([N+](=O)[O-])cc([N+](=O)[O-])cc1C(F)(F)F` gave an IC50 [1] of 7800 nM.
`NS(=O)(=O)c1cc([N+](=O)[O-])c(N(Cc2ccccc2)Cc2ccccc2)c([N+](=O)[O-])c1` was tested, and the inhibition [2] was “inactive”, the inhibition [3] was “Active” and the inhibition [4] was “Active”.
With `NS(=O)(=O)c1cc([N+](=O)[O-])c(N(CCc2ccccc2)CCc2ccccc2)c([N+](=O)[O-])c1` the Activity [5] was “Toxic”, the inhibition [2] was “inactive” and the inhibition [3] was “Active”. The inhibition [4] was “Active” and the Activity [6] was “Toxic”.
With `CCCN(CCC)c1c([N+](=O)[O-])cc(C(F)(F)F)cc1[N+](=O)[O-]` [TRIFLURALIN] the IC50 [1] was 650 nM.
For `CCCN(CCC)c1c(C#N)cc(S(N)(=O)=O)cc1C#N`, the IC50 [1] was 4800 nM.
`NS(=O)(=O)c1cc([N+](=O)[O-])c(N(CC2CCCCC2)CC2CCCCC2)c([N+](=O)[O-])c1` was tested, and the inhibition [2] was “inactive”, the inhibition [3] was “Active” and the inhibition [4] was “Active”.
`CCCN(CCC)c1c([N+](=O)[O-])cc(S(=O)(=O)Nc2ccccc2)cc1[N+](=O)[O-]` showed an IC50 [1] of 6700 nM.
Work on `CCCN(CCC)c1c([N+](=O)[O-])cc(S(=O)(=O)N(C)C)cc1[N+](=O)[O-]` yielded an IC50 [1] of 3400 nM.
Work on `NS(=O)(=O)c1cc([N+](=O)[O-])c(N(CCCl)Cc2ccccc2)c([N+](=O)[O-])c1` yielded an IC50 [1] of 850 nM.
With `NS(=O)(=O)c1cc([N+](=O)[O-])c(N(Cc2ccccc2)CC2CC2)c([N+](=O)[O-])c1` the IC50 [1] was 2100 nM.
With `Cc1ccc(CN(Cc2ccc(C)cc2)c2c([N+](=O)[O-])cc(S(N)(=O)=O)cc2[N+](=O)[O-])cc1` the Activity [5] was “Toxic”, the inhibition [2] was “inactive” and the inhibition [3] was “Active”. For the same molecule, the inhibition [4] was “Active”.
With `CCCCN(CCCC)c1c([N+](=O)[O-])cc(S(N)(=O)=O)cc1[N+](=O)[O-]` the IC50 [1] was 1100 nM.
`NS(=O)(=O)c1cc([N+](=O)[O-])c(N(CCCCl)Cc2ccccc2)c([N+](=O)[O-])c1` gave an IC50 [1] of 2600 nM.
With `CCCN(CCC)c1c([N+](=O)[O-])cc(S(N)(=O)=O)cc1[N+](=O)[O-]` [ORYZALIN] the IC50 [1] was 250 nM.
`CC(C)CN(CC(C)C)c1c([N+](=O)[O-])cc(S(N)(=O)=O)cc1[N+](=O)[O-]` was tested, and the IC50 [1] was 350 nM.
For `CCCN(CCC)c1c([N+](=O)[O-])cc(C(F)(F)F)c(N)c1[N+](=O)[O-]`, the Activity [7] was “Non-toxic”, the Activity [8] was “Non-toxic” and the inhibition [9] was “Active”. The IC50 [1] was 36 nM and the inhibition [10] was “Active”.
`CCCN(CCC)c1c([N+](=O)[O-])cc(S(=O)(=O)Nc2ccc(O)cc2)cc1[N+](=O)[O-]` was tested, and the IC50 [1] was 2600 nM.
In the case of `CCN(CC)c1c([N+](=O)[O-])cc(C(F)(F)F)c(N)c1[N+](=O)[O-]` [DINITRAMINE], the IC50 [1] is reported as 70 nM.
